ChEMBL document CHEMBL3822413, “Design, synthesis, and evaluation of water-soluble morpholino-decorated paclitaxel prodrugs with remarkably decreased toxicity” (Bioorg Med Chem Lett, 2016)
Values after ≈ are worked out from the molar mass of the structure shown. Active and inactive are the calls of the source. The rule behind the calls is not given here.

Experiments:
HeLa [1] = experiment: Cytotoxicity against human HeLa cells assessed as cell viability measured after 48 hrs by MTS assay; type: functional, cell-based
Method in brief: (§1)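 MCF-7 and HeLa cells seeded at 4×10^3 cells/well 24 h before treatment, then exposed to compounds for 48 h or 72 h. Viability measured by MTS assay and IC50 derived; top concentration tested 1 µM.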

MCF7 [2] = experiment: Cytotoxicity against human MCF7 cells assessed as cell viability measured after 48 hrs by MTS assay; type: functional, cell-based; details: MCF7, 48 h; method in brief: as §1
MCF7 [3] = experiment: Cytotoxicity against human MCF7 cells assessed as cell viability measured after 72 hrs by MTS assay; type: functional, cell-based; details: MCF7, 72 h; method in brief: as §1
HeLa [4] = experiment: Cytotoxicity against human HeLa cells assessed as cell viability measured after 72 hrs by MTS assay; type: functional, cell-based; method in brief: as §1
[5] = Aqueous solubility of the compound; type: physicochemical
[6] = Ratio of aqueous solubility of compound to aqueous solubility of paclitaxel; type: physicochemical; details: buffer
[7] = Chemical stability of the compound assessed as paclitaxel release in presence of FBS measured after 5 hrs by HPLC analysis; type: physicochemical; details: cattle
Method in brief: (§2)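 Compound solution added to fetal bovine serum (400 µl into 3600 µl) and incubated at 37 °C. At set time points, 100 µl aliquots were quenched with 300 µl acetonitrile and centrifuged 5 min at 10,000 rpm. Supernatant analysed by HPLC for intact prodrug and released paclitaxel.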

Mus musculus [8] = experiment: Toxicity in mouse allografted with mouse S180 cells assessed as mortality at 25 mg/kg, iv administered 4 time a day post 24 hrs of tumor implantation; type: organism-based, CCRF S-180; details: in vivo
Method in brief: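 S-180 cells were implanted subcutaneously in mice, 8 per group. Starting 24 h later, dosing was iv every other day for 4 doses, with dose expressed as paclitaxel-equivalent. Prodrug vehicle was 5% glucose. Paclitaxel was given in cremophor/ethanol (50%/50%) diluted 10-fold with 5% glucose. Vehicle controls received 5% glucose. Deaths were counted up to day 10.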

CCRF S-180 [9] = experiment: Antitumor activity against mouse S180 cells allografted in mouse assessed as tumor weight at 25 mg/kg, iv administered 4 time a day post 24 hrs of tumor implantation measured after 10 days (reference value: 7.35g); type: functional
CCRF S-180 [10] = experiment: Antitumor activity against mouse S180 cells allografted in mouse assessed as tumor growth inhibition at 25 mg/kg, iv administered 4 time a day post 24 hrs of tumor implantation measured after 10 days; type: functional; details: CCRF S-180, iv, read-out: TGI
Plasma = experiment: Metabolic stability in mouse plasma assessed as paclitaxel release at 37 degC in presence of dithiotheitol measured after 10 min; type: ADME, cell-free
Method in brief: (§3)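 Compound incubated in mouse plasma at 37 °C for up to 48 h. Remaining compound and released paclitaxel measured at intervals, expressed as detected concentration divided by total concentration. In a separate incubation, 10 mM dithiothreitol was added.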

[11] = Metabolic stability in mouse plasma assessed as compound degradation at 37 degC measured after 10 hrs; type: ADME, cell-free; details: read-out: Drug degradation; method in brief: as §3
Mus musculus [12] = experiment: Acute toxicity in mouse allografted with mouse S180 cells assessed as mouse survival at 90 mg/kg, iv administered 4 times per day post 24 hrs of tumor implantation; type: organism-based, CCRF S-180; details: in vivo
Mus musculus [13] = experiment: Toxicity in mouse allografted with mouse S180 cells assessed as change in body weight at 25 mg/kg, iv administered 4 time a day post 24 hrs of tumor implantation measured after 10 days (reference value: -2.8%); type: organism-based, CCRF S-180; details: in vivo, 240 h
[14] = Chemical stability of the compound assessed as compound degradation in presence of FBS measured after 4 hrs by HPLC analysis; type: physicochemical; details: cattle; method in brief: as §2
[15] = Chemical stability of the compound assessed as paclitaxel release in presence of FBS measured after 4 hrs by HPLC analysis; type: physicochemical; details: cattle; method in brief: as §2
MCF7 [16] = experiment: Cytotoxicity against human MCF7 cells at 1 uM by MTS assay; type: functional, cell-based; method in brief: as §1
HeLa [17] = experiment: Cytotoxicity against human HeLa cells at 1 uM by MTS assay; type: functional, cell-based; method in brief: as §1
[18] = Toxicity in mouse; type: organism-based; details: in vivo
Mus musculus [19] = experiment: Acute toxicity in mouse allografted with mouse S180 cells at 60 mg/kg, iv administered 4 times per day post 24 hrs of tumor implantation measured after 24 hrs; type: organism-based, CCRF S-180; details: in vivo

SMILES	IC50 (HeLa [1]) [nM]	IC50 (MCF7 [2]) [nM]	IC50 (MCF7 [3]) [nM]	IC50 (HeLa [4]) [nM]	solubility [5] [µg/mL]	Ratio [6]	Drug metabolism [7]	Activity (Mus musculus [8])	Activity (CCRF S-180 [9]) [g]	inhibition in vivo at 25 mg/kg (CCRF S-180 [10]) [%]	Drug metabolism (Plasma)	metabolised at 10 h [11] [%]	Survival (Mus musculus [12]) [weeks]	Activity (Mus musculus [13]) [%]	Stability [14]	Drug metabolism [15]	Activity (MCF7 [16])	Activity (HeLa [17])	MTD [18] [mg/kg]	Activity (Mus musculus [19])
CC(=O)O[C@H]1C(=O)[C@@]2(C)[C@H]([C@H](OC(=O)c3ccccc3)[C@]3(O)C[C@H](OC(=O)[C@H](OC(=O)CN4CCOCC4)[C@@H](NC(=O)c4ccccc4)c4ccccc4)C(C)=C1C3(C)C)[C@]1(OC(C)=O)CO[C@@H]1C[C@@H]2O	49.2	12	3.49	22.9	100 (≈ 102 µM)	400	–	–	–	–	–	–	–	–	–	–	–	–	–	–
CC(=O)O[C@H]1C(=O)[C@@]2(C)[C@H]([C@H](OC(=O)c3ccccc3)[C@]3(O)C[C@H](OC(=O)[C@H](OC(=O)CCC(=O)NCCN4CCOCC4)[C@@H](NC(=O)c4ccccc4)c4ccccc4)C(C)=C1C3(C)C)[C@]1(OC(C)=O)CO[C@@H]1C[C@@H]2O	19.8	4.23	0.74	14.6	500 (≈ 469 µM)	2000	metabolite_detected	–	–	–	–	–	–	–	–	–	–	–	–	–
CC(=O)O[C@H]1C(=O)[C@@]2(C)[C@H]([C@H](OC(=O)c3ccccc3)[C@]3(O)C[C@H](OC(=O)[C@H](OC(=O)OCCSSCC(=O)N[C@H](CC(=O)NCCN4CCOCC4)C(=O)NCCN4CCOCC4)[C@@H](NC(=O)c4ccccc4)c4ccccc4)C(C)=C1C3(C)C)[C@]1(OC(C)=O)CO[C@@H]1C[C@@H]2O	20.6	7.45	4.07	14	5000 (≈ 3600 µM)	20000	–	Non-toxic	3.43	54	metabolite_detected	100	1	-16.1	–	–	–	–	–	–
CC(=O)O[C@H]1C(=O)[C@@]2(C)[C@H]([C@H](OC(=O)c3ccccc3)[C@]3(O)C[C@H](OC(=O)[C@H](OC(=O)NCCN4CCOCC4)[C@@H](NC(=O)c4ccccc4)c4ccccc4)C(C)=C1C3(C)C)[C@]1(OC(C)=O)CO[C@@H]1C[C@@H]2O	> 1000	> 1000	> 1000	> 1000	500 (≈ 495 µM)	2000	–	–	–	–	–	–	–	–	Unstable	metabolite_notdetected	inactive	inactive	–	–
CC(=O)O[C@H]1C(=O)[C@@]2(C)[C@H]([C@H](OC(=O)c3ccccc3)[C@]3(O)C[C@H](OC(=O)[C@H](O)[C@@H](NC(=O)c4ccccc4)c4ccccc4)C(C)=C1C3(C)C)[C@]1(OC(C)=O)CO[C@@H]1C[C@@H]2O [PACLITAXEL]	23.3	3.1	1.25	12.6	–	–	–	–	3.34	56	–	–	–	-28.1	–	–	–	–	30	Toxic
